These results are taken from publication PMC11831629 (The Journal of International Medical Research, 2025).

Data set [1] is classed as in vivo, human. The gist of the method: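 Elderly ICU patients without prior renal failure, AKI, RRT or ECMO received iv test compound for more than 3 days. AKI was a creatinine rise of more than 50% from baseline. Trough and peak plasma levels were measured by HPLC-MS/MS after at least six doses. AUCss,24h and Css,avg were derived with first-order elimination equations. ROC analysis gave sensitivity and specificity for AKI prediction.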

For data set [2] the following is noted: multicenter study; cited from earlier work.
Where [3] appears, read: ROC curve analysis, critically ill elderly patients, 28 AKI vs 30 non-AKI.

Bridge positions count the residues as written; N and C are the ends. Square brackets hold non-standard residues; d marks the D form. Peptide text beside a SMILES is read from it. * marks the point of attachment. X1 = CC[C@H](C)CCCCC(=O)*; Dab = NCC[C@H](N)C(=O)O

With `CC[C@H](C)CCCCC(=O)N[C@@H](CCN)C(=O)N[C@H](C(=O)N[C@@H](CCN)C(=O)N[C@H]1CCNC(=O)[C@H]([C@@H](C)O)NC(=O)[C@H](CCN)NC(=O)[C@H](CCN)NC(=O)[C@H](CC(C)C)NC(=O)[C@@H](Cc2ccccc2)NC(=O)[C@H](CCN)NC1=O)[C@@H](C)O` [polymyxin B] (X1-[Dab]T[Dab][Dab][Dab][dF]L[Dab][Dab]T; lactam 4-C), the “area under the ROC curve of Css,avg for prediction of PB-AKI” value in data set [1] (95% CI 0.579-0.847) is recorded as 0.713. Further, in data set [1] (95% CI 0.661-0.910), the “area under the ROC curve of Cmin for prediction of PB-AKI” value was 0.786. Also, in data set [1] (setting [3]), the “cutoff value for Cmin for predicting AKI” value was 2940 ng/mL and the “cutoff value for Css,avg for predicting AKI” value is 4140 ng/mL. In data set [1] (cutoff 2.94 mg/L), the “sensitivity of Cmin cutoff for prediction of PB-AKI” value was 78.57% and the “specificity of Cmin cutoff for prediction of PB-AKI” value is reported as 80.00%. Further, in data set [1] (cutoff 4.14 mg/L), the “sensitivity of Css,avg cutoff for prediction of PB-AKI” value is reported as 82.14 and the “specificity of Css,avg cutoff for prediction of PB-AKI” value is recorded as 53.33%. In addition, the “mortality rate of patients with PB-associated AKI higher than that of patients without AKI” value in data set [2] is 17%.
